Results: ChEMBL document CHEMBL1121797, “Studies on chiral interactions of 1-(2,5-dimethoxy-4-methylphenyl)-2-aminopropane and the corresponding N-hydroxy metabolites with cytochrome P-450” (J Med Chem, 1981)
“And” between values parts separate entries of the source, which are not always exact repeats. Equal values may be shown once.

What was measured:
Cytochrome P450 2C19 [1] = target: T1, Cytochrome P450 2C19 (Homo sapiens, UniProt P33261); experiment: Percent inhibition of formation of metabolic intermediate complex between Cytochrome P450 and compound 1a (30 uM) initially, following incubation at compound concentration of 30 uM; assay type: ADME, Oryctolagus cuniculus; conditions: rabbit, probe compound 1a (30 uM)
In short: (§1)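 Inverse cross-inhibition in NADPH-supplemented rabbit liver microsomes at 37 °C. Preincubation with racemic hydroxylamine at 0–30 μM, monitoring 457-nm complex formation. The amine was then added at 30 μM, or racemic hydroxylamine at 30 μM. Initial rate and plateau extent were taken from ΔA457–500 nm tracings. Percent inhibition is relative to incubation in fresh microsomes.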

Cytochrome P450 2C19 [2] = target: T1, Cytochrome P450 2C19; experiment: (§2) Extent of complex formation with 5 uM compound; assay type: ADME, Oryctolagus cuniculus; conditions: rabbit
Cytochrome P450 2C19 [3] = target: T1, Cytochrome P450 2C19; experiment: Percent inhibition of formation of metabolic intermediate complex between Cytochrome P450 and compound 1a (30 uM) on extent, following incubation at compound concentration of 20 uM; assay type: ADME, Oryctolagus cuniculus; conditions: rabbit, probe compound 1a (30 uM)
Cytochrome P450 2C19 [4] = target: T1, Cytochrome P450 2C19; experiment: Percent inhibition of formation of metabolic intermediate complex between Cytochrome P450 and compound 1a (30 uM) on extent, on pre-incubation with compound concentration of 5 uM; assay type: ADME, Oryctolagus cuniculus; conditions: rabbit, probe compound 1a (30 uM)
In short: (§3)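 Hepatic microsomes came from male Dutch rabbits, fasted 24 h. They were diluted to 2 mg protein/mL in 50 mM Tris-Cl with 150 mM KCl, 10 mM MgSO4 and 0.1 mM EDTA, with NADPH added, at 37 °C. Microsomes were preincubated with racemic hydroxylamine 2, then 30 µM 1a or 30 µM racemic 2 was added. Complex formation was followed as ΔA457–500 nm, and inhibition of rate and extent (plateau) was calculated.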

Cytochrome P450 2C19 [5] = target: T1, Cytochrome P450 2C19; experiment: (§4) Extent of complex formation with 20 uM compound; assay type: ADME, Oryctolagus cuniculus; conditions: rabbit
Cytochrome P450 2C19 [6] = target: T1, Cytochrome P450 2C19; experiment: Percent inhibition of formation of metabolic intermediate complex between Cytochrome P450 and compound 1a (30 uM) initially, following incubation at compound concentration of 15 uM; assay type: ADME, Oryctolagus cuniculus; conditions: rabbit, probe compound 1a (30 uM); in short: as §1
Cytochrome P450 2C19 [7] = target: T1, Cytochrome P450 2C19; experiment: Initial rate of complex formation with20 uM compound; assay type: ADME, Oryctolagus cuniculus; conditions: rabbit, 20 µM
[8] = Lag time between the addition of compound (30 uM) and the first appearance of chromophore; assay type: ADME
In short: (§5)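 Rabbit liver microsomes at 2 mg protein/mL with 0.1 mM EDTA, 37 °C, substrate 30 μM. Complex formation started with 0.4 mM NADPH and followed by dual-wavelength absorbance, 457 vs 500 nm. Initial rate is the initial slope, ΔA×10^4 per nmol P-450 per min. Extent is the plateau absorbance. Lag is the time from NADPH addition to first 457-nm chromophore. Triplicate or single runs.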

Cytochrome P450 2C19 [9] = target: T1, Cytochrome P450 2C19; experiment: Percent inhibition of formation of metabolic intermediate complex between Cytochrome P450 and compound 1b (30 uM) on extent, following incubation at compound concentration of 20 uM; assay type: ADME, Oryctolagus cuniculus; conditions: rabbit, probe compound 1b (30 uM)
In short: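 Rabbit liver microsomes (2 mg protein/mL; Tris-Cl/KCl/MgSO4 buffer, 0.1 mM EDTA) plus NADPH, at 37 °C, were preincubated with racemic or enantiomeric amine 1. The 457-nm complex was monitored until it plateaued (6–8 min), then racemic hydroxylamine 2 was added. Initial rate and plateau extent of complex formation came from dual-wavelength ΔA457–500 nm versus time tracings.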

Cytochrome P450 2C19 [10] = target: T1, Cytochrome P450 2C19; experiment: Percent inhibition of formation of metabolic intermediate complex between Cytochrome P450 and compound 1a (30 uM) on extent, on pre-incubation with compound concentration of 30 uM; assay type: ADME, Oryctolagus cuniculus; conditions: rabbit, probe compound 1a (30 uM); in short: as §3
Cytochrome P450 2C19 [11] = target: T1, Cytochrome P450 2C19; experiment: Percent inhibition of formation of metabolic intermediate complex between Cytochrome P450 and compound 1a (30 uM) initially, following incubation at compound concentration of 5 uM; assay type: ADME, Oryctolagus cuniculus; conditions: rabbit, probe compound 1a (30 uM); in short: as §1
Cytochrome P450 2C19 [12] = target: T1, Cytochrome P450 2C19; experiment: Initial rate of complex formation without compound; assay type: ADME, Oryctolagus cuniculus; conditions: rabbit; in short: as §1
Cytochrome P450 2C19 [13] = target: T1, Cytochrome P450 2C19; experiment: (§6) Initial rate of complex formation with 30 uM compound; assay type: ADME, Oryctolagus cuniculus; conditions: rabbit
Cytochrome P450 2C19 [14] = target: T1, Cytochrome P450 2C19; experiment: Extent of complex formation with 30 uM compound; assay type: ADME, Oryctolagus cuniculus; conditions: rabbit
Cytochrome P450 2C19 [15] = target: T1, Cytochrome P450 2C19; experiment: Percent inhibition of formation of metabolic intermediate complex between Cytochrome P450 and compound 1a (30 uM) on extent, following incubation at compound concentration of 0 uM; assay type: ADME, Oryctolagus cuniculus; conditions: rabbit, probe compound 1a (30 uM); in short: as §3
Cytochrome P450 2C19 [16] = target: T1, Cytochrome P450 2C19; experiment: as §2; assay type: ADME, Oryctolagus cuniculus; conditions: rabbit; remark: listed apart in the source
[17] = Initial rates of formation of metabolic intermediate Cytochrome P-450 at compound concentration of 30 uM; assay type: ADME; in short: as §5
Cytochrome P450 2C19 [18] = target: T1, Cytochrome P450 2C19; experiment: Extent of complex formation without compound; assay type: ADME, Oryctolagus cuniculus; conditions: rabbit; in short: as §1
Cytochrome P450 2C19 [19] = target: T1, Cytochrome P450 2C19; experiment: Percent inhibition of formation of metabolic intermediate complex between Cytochrome P450 and compound 1a (30 uM) initially, on pre-incubation with compound concentration of 5 uM; assay type: ADME, Oryctolagus cuniculus; conditions: rabbit, probe compound 1a (30 uM); in short: as §1
Cytochrome P450 2C19 [20] = target: T1, Cytochrome P450 2C19; experiment: Percent inhibition of formation of metabolic intermediate complex between Cytochrome P450 and compound 1a (30 uM) on extent, following incubation at compound concentration of 30 uM; assay type: ADME, Oryctolagus cuniculus; conditions: rabbit
Cytochrome P450 2C19 [21] = target: T1, Cytochrome P450 2C19; experiment: as §4; assay type: ADME, Oryctolagus cuniculus; conditions: rabbit; remark: listed apart in the source
Cytochrome P450 2C19 [22] = target: T1, Cytochrome P450 2C19; experiment: as §6; assay type: ADME, Oryctolagus cuniculus; conditions: rabbit; remark: listed apart in the source

T1 sequence (P33261 whole entry): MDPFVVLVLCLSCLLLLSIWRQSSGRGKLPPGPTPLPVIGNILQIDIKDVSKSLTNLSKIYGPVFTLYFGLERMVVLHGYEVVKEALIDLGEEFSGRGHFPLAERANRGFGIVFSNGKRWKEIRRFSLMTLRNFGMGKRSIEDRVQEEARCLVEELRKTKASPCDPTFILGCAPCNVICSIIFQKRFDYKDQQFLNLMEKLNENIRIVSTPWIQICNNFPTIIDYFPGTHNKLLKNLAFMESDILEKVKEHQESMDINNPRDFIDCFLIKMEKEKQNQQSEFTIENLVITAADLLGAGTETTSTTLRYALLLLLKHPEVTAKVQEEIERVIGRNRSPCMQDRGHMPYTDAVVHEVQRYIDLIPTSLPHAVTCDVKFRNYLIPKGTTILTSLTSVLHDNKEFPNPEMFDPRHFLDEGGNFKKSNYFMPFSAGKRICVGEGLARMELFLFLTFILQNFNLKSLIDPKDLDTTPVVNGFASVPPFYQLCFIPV

COc1cc(C[C@@H](C)NO)c(OC)cc1C.COc1cc(C[C@H](C)NO)c(OC)cc1C
inhibition at 30 µM (Cytochrome P450 2C19 [1]): 72%
Complex_formation (Cytochrome P450 2C19 [2]): 39 deltaA.10^4nmol-1
inhibition at 20 µM (Cytochrome P450 2C19 [3]): 27%
inhibition at 5 µM (Cytochrome P450 2C19 [4]): 43%
Complex_formation (Cytochrome P450 2C19 [5]): 90 deltaA.10^4nmol-1
inhibition at 15 µM (Cytochrome P450 2C19 [6]): 51%
Initial_rate (Cytochrome P450 2C19 [7]): 87 deltaA.10^4nmol-1.min-1
Lag time [8]: 0 s
inhibition at 20 µM (Cytochrome P450 2C19 [9]): 13%
inhibition at 30 µM (Cytochrome P450 2C19 [10]): 100%
inhibition at 5 µM (Cytochrome P450 2C19 [11]): 39%
Initial_rate (Cytochrome P450 2C19 [12]): 46 deltaA.10^4nmol-1.min-1 and 124 deltaA.10^4nmol-1.min-1
Initial_rate (Cytochrome P450 2C19 [13]): 5 deltaA.10^4nmol-1.min-1
Complex_formation (Cytochrome P450 2C19 [14]): 51 deltaA.10^4nmol-1
inhibition at 0 uM (Cytochrome P450 2C19 [15]): 30%
Complex_formation (Cytochrome P450 2C19 [16]): 43 deltaA.10^4nmol-1 and 85 deltaA.10^4nmol-1
Rate [17]: 154
Complex_formation (Cytochrome P450 2C19 [18]): 76 deltaA.10^4nmol-1 and 95 deltaA.10^4nmol-1
inhibition at 5 µM (Cytochrome P450 2C19 [19]): 80%
Inhibition (Cytochrome P450 2C19 [20]; 30 µM): 66%
inhibition at 30 µM (Cytochrome P450 2C19 [20]; probe compound 1a (30 uM)): 73%
Complex_formation (Cytochrome P450 2C19 [21]): 108 deltaA.10^4nmol-1
Initial_rate (Cytochrome P450 2C19 [22]): 177 deltaA.10^4nmol-1.min-1 and 176 deltaA.10^4nmol-1.min-1
